Assay results from ChEMBL document CHEMBL3259814, “Synthesis and biological evaluation of compounds which contain pyrazole, thiazole and naphthalene ring as antitumor agents” (Bioorg Med Chem Lett, 2014).
Active and inactive are the calls of the source. The calls are words filed in the database; no cut-off is given here.

Experiments:
[1] = Antiproliferative activity against human BGC823 cells assessed as growth inhibition after 24 to 48 hrs by CCK8 assay; assay type: functional, cell-based; settings: BGC-823
Method in brief: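 The CCK8 assay was run on BGC823 cells alongside HeLa and HepG2 cells. Inhibition of cell proliferation was reported as IC50.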

[2] = system: HeLa; assay: cells; assay type: functional, cell-based; settings: Homo sapiens
[3] = system: HepG2; assay: cells; assay type: functional, cell-based; settings: Homo sapiens;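 further: antiproliferative effect read out as growth inhibition by CCK8 assay, measured after 24–48 h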
[4] = target: Epidermal growth factor receptor (Homo sapiens, UniProt P00533); assay type: cell-based, Sf-9
[5] = Antiproliferative activity against human macrophages assessed as alteration in cell morphology after 24 hrs by CCK8 assay; assay type: cell-based, Macrophage
[6] = system: HeLa; assay: Antimetastatic activity against human HeLa cells at 0.08 to 0.12 uM by transwell migration assay; assay type: functional, cell-based
Method in brief: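 HeLa cell migration was tested at 0.08, 0.10 and 0.12 µM. Migrating cells are expressed as a percentage of an untreated control set at 100%. Data are mean ± SD, with p < 0.05 versus control.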

[7] = system: HeLa; assay: Toxicity against human HeLa cells assessed as survival at 0.14 uM by CCK8 assay; assay type: cell-based
Method in brief: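 HeLa survival ratio was measured against compound concentration by CCK8 assay, including 0.14 µM. This was done before the migration testing.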

Chain of Epidermal growth factor receptor (P00533 whole entry): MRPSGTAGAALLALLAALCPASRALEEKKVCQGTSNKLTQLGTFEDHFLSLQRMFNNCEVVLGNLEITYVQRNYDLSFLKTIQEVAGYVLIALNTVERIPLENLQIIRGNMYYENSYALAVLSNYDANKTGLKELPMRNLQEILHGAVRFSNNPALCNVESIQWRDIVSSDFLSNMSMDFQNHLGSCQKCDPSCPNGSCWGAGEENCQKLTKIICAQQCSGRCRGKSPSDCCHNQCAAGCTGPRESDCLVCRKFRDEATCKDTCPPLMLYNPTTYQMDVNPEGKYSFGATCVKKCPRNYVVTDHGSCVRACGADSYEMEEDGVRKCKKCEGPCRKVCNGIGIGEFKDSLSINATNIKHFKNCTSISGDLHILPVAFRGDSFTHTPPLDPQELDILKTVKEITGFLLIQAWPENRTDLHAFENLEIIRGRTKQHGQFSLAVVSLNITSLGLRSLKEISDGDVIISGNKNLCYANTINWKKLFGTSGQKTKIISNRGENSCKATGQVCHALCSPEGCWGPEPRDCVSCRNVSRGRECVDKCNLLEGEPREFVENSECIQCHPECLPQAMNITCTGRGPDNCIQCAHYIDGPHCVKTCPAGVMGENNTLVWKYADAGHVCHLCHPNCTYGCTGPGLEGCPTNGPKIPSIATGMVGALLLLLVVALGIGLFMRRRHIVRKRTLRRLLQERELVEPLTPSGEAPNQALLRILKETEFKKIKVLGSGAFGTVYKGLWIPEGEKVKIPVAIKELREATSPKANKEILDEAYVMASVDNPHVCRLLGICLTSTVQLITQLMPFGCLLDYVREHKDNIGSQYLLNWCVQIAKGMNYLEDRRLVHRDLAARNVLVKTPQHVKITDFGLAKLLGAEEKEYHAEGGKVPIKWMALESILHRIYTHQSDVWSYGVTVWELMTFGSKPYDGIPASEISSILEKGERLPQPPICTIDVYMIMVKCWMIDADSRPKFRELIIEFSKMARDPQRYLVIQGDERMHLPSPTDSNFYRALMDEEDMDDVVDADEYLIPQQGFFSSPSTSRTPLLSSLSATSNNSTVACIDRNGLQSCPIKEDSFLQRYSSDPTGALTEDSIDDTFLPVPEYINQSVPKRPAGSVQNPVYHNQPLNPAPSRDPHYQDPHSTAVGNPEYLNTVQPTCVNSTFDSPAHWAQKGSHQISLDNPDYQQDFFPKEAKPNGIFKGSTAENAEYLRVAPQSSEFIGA

Row | SMILES | IC50 [1] [µM] | IC50 [2] [µM] | IC50 [3] [µM] | IC50 [4] [µM] | CC50 at 24 h [5] [µM] | Activity [6] | Activity [7]
1 | Cc1ccc(C2=NN(C3=NC(=O)CS3)C(c3ccc4ccccc4c3)C2)cc1 (centres undefined) | 7.79 | 1.76 | 12.7 | 3.25 | – | – | –
2 | O=C1CSC(N2N=C(c3ccc(Cl)cc3)CC2c2cccc3ccccc23)=N1 (centres undefined) | 16.4 | 8.84 | 16.4 | – | – | – | –
3 | O=C1CSC(N2N=C(c3ccc(Cl)cc3)CC2c2ccc3ccccc3c2)=N1 (centres undefined) | 13.2 | 6.32 | 20.4 | – | – | – | –
4 | O=C1CSC(N2N=C(c3ccccc3)CC2c2ccc3ccccc3c2)=N1 (centres undefined) | 8.86 | 3.18 | 15.7 | 6.31 | 345 | – | –
5 | O=C1CSC(N2N=C(c3ccccc3)CC2c2cccc3ccccc23)=N1 (centres undefined) | 11.2 | 4.62 | 10.1 | – | – | – | –
6 | O=C1CSC(N2N=C(c3ccc(Br)cc3)CC2c2cccc3ccccc23)=N1 (centres undefined) | 14.6 | 5.81 | 13.4 | – | – | – | –
7 | O=C1CSC(N2N=C(c3ccc(Br)cc3)CC2c2ccc3ccccc3c2)=N1 (centres undefined) | 11.7 | 4.22 | 18.2 | – | – | – | –
8 | Cc1ccc(C2=NN(C3=NC(=O)CS3)C(c3cccc4ccccc34)C2)cc1C (centres undefined) | 7.11 | 1.33 | 5.94 | 1.32 | 383 | – | –
9 | Cc1ccc(C2=NN(C3=NC(=O)CS3)C(c3cccc4ccccc34)C2)cc1 (centres undefined) | 10 | 3.21 | 8.66 | – | – | – | –
10 | COc1ccc(C2=NN(C3=NC(=O)CS3)C(c3cccc4ccccc34)C2)cc1 (centres undefined) | 8.21 | 2.54 | 7.85 | 5.53 | 273 | – | –
11 | COc1ccc(C2=NN(C3=NC(=O)CS3)C(c3ccc4ccccc4c3)C2)cc1 (centres undefined) | 6.94 | 1.48 | 10.4 | – | 363 | – | –
12 | O=C1CSC(N2N=C(c3ccc(F)cc3)CC2c2ccc3ccccc3c2)=N1 (centres undefined) | 14.9 | 9.17 | 24.1 | – | – | – | –
13 | O=C1CSC(N2N=C(c3ccc(F)cc3)CC2c2cccc3ccccc23)=N1 (centres undefined) | 19.3 | 11.2 | 19.5 | – | – | – | –
14 | Cc1ccc(C2=NN(C3=NC(=O)CS3)C(c3ccc4ccccc4c3)C2)cc1C (centres undefined) | 6.02 | 0.86 | 8.49 | 0.12 | 397 | Active | Non-toxic
